Data taken from ChEMBL document CHEMBL3745670, “Synthesis and biological evaluation of novel lipoamino acid derivatives” (Bioorg Med Chem Lett, 2016).
Converted amounts (≈) assume the structure as drawn. One block for each molecule: values may come before it.

Experiments:
Candida parapsilosis [1] = experiment: Inhibition of ergosterol biosynthesis in Candida parapsilosis MTCC 1744 assessed as mean ergosterol content at 8 ug/ml after 20 hrs by spectrophotometric analysis (Rvb=1.62 +/- 0.08 ug/ml); assay type: functional
Pichia sporocuriosa = experiment: Antifungal activity against Issatchenkia hanoiensis MTCC 4755 after 24 hrs by well diffusion assay; assay type: functional; conditions: MTCC 4755, 24 h
Method in brief: (§1)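 Well diffusion screen against Candida and related fungal strains. Read-out is MIC in µg/mL, with miconazole as the reference drug.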

Candida albicans [2] = experiment: Antifungal activity against Candida albicans MTCC 4748 after 24 hrs by well diffusion assay; assay type: functional; conditions: MTCC 4748, 24 h; method in brief: as §1
[Candida] aaseri = Antifungal activity against Candida aaseri MTCC 1962 after 24 hrs by well diffusion assay; assay type: functional; conditions: Yamadazyma aaseri, MTCC 1962, 24 h; method in brief: as §1
Raoultella planticola = experiment: Antibacterial activity against Klebsiella planticola MTCC 530 after 24 hrs by well diffusion assay; assay type: functional; conditions: MTCC 530, 24 h
Bacillus subtilis [3] = experiment: Antibacterial activity against Bacillus subtilis MTCC 121 after 24 hrs by well diffusion assay; assay type: functional; conditions: MTCC 121, 24 h
Micrococcus luteus [4] = experiment: Antibacterial activity against Micrococcus luteus MTCC 2470 after 24 hrs by well diffusion assay; assay type: functional; conditions: MTCC 2470, 24 h
Candida albicans [5] = experiment: Antifungal activity against Candida albicans MTCC 7315 after 24 hrs by well diffusion assay; assay type: functional; conditions: MTCC 7315, 24 h; method in brief: as §1
Staphylococcus aureus [6] = experiment: Antibacterial activity against Staphylococcus aureus MLS-16 MTCC 2940 after 24 hrs by well diffusion assay; assay type: functional; conditions: MLS-16 MTCC 2940, 24 h
Candida albicans [7] = experiment: Antifungal activity against Candida albicans MTCC 183 after 24 hrs by well diffusion assay; assay type: functional; conditions: MTCC 183, 24 h; method in brief: as §1
Candida albicans [8] = experiment: Antifungal activity against Candida albicans MTCC 227 after 24 hrs by well diffusion assay; assay type: functional; conditions: MTCC 227, 24 h; method in brief: as §1
Staphylococcus aureus [9] = experiment: Antibacterial activity against Staphylococcus aureus MTCC 96 after 24 hrs by well diffusion assay; assay type: functional; conditions: MTCC 96, 24 h
Pseudomonas aeruginosa = experiment: Antibacterial activity against Pseudomonas aeruginosa MTCC 2453 after 24 hrs by well diffusion assay; assay type: functional; conditions: MTCC 2453, 24 h
Candida parapsilosis [10] = experiment: Inhibition of ergosterol biosynthesis in Candida parapsilosis MTCC 1744 assessed as mean ergosterol content at 16 ug/ml after 20 hrs by spectrophotometric analysis (Rvb=1.62 +/- 0.08 ug/ml); assay type: functional
Pichia kudriavzevii = experiment: Antifungal activity against Pichia kudriavzevii MTCC 3020 after 24 hrs by well diffusion assay; assay type: functional; conditions: MTCC 3020, 24 h; method in brief: as §1
Candida parapsilosis [11] = experiment: Inhibition of ergosterol biosynthesis in Candida parapsilosis MTCC 1744 assessed as mean ergosterol content at 4 ug/ml after 20 hrs by spectrophotometric analysis (Rvb=1.62 +/- 0.08 ug/ml); assay type: functional
Escherichia coli = experiment: Antibacterial activity against Escherichia coli MTCC 739 after 24 hrs by well diffusion assay; assay type: functional; conditions: MTCC 739, 24 h
Candida parapsilosis [12] = experiment: Antifungal activity against Candida parapsilosis MTCC 1744 after 24 hrs by well diffusion assay; assay type: functional; conditions: Lodderomyces parapsilosis, MTCC 1744, 24 h; method in brief: as §1
Candida parapsilosis [13] = experiment: Inhibition of ergosterol biosynthesis in Candida parapsilosis MTCC 1744 assessed as mean ergosterol content at 2 ug/ml after 20 hrs by spectrophotometric analysis (Rvb=1.62 +/- 0.08 ug/ml); assay type: functional
Candida albicans [14] = experiment: Antifungal activity against Candida albicans MTCC 3017 after 24 hrs by well diffusion assay; assay type: functional; conditions: MTCC 3017, 24 h; method in brief: as §1
Candida albicans [15] = experiment: Antifungal activity against Candida albicans MTCC 3958 after 24 hrs by well diffusion assay; assay type: functional; conditions: MTCC 3958, 24 h; method in brief: as §1
Nakaseomyces glabratus = experiment: Antifungal activity against Candida glabrata MTCC 3019 after 24 hrs by well diffusion assay; assay type: functional; conditions: MTCC 3019, 24 h; method in brief: as §1
Candida albicans [16] = experiment: Antifungal activity against Candida albicans MTCC 1637 after 24 hrs by well diffusion assay; assay type: functional; conditions: MTCC 1637, 24 h; method in brief: as §1
Candida albicans [17] = experiment: Antifungal activity against Candida albicans MTCC 854 after 24 hrs by well diffusion assay; assay type: functional; conditions: MTCC 854, 24 h; method in brief: as §1
Candida albicans [18] = experiment: Antifungal activity against Candida albicans MTCC 3018 after 24 hrs by well diffusion assay; assay type: functional; conditions: MTCC 3018, 24 h; method in brief: as §1
MDA-MB-231 = experiment: Cytotoxicity against human MDA-MB-231 cells by MTT assay; assay type: functional, cell-based
[19] = Cytotoxicity against human DU145 cells by MTT assay; assay type: functional, cell-based; conditions: DU-145
Bacillus subtilis [20] = experiment: Bactericidal activity against Bacillus subtilis MTCC 121 after 24 hrs by well diffusion assay; assay type: functional; conditions: MTCC 121, 24 h
Method in brief: (§2)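 Minimum bactericidal concentration was determined on four Gram-positive strains, for the compounds active in the preliminary antibacterial screen.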

HepG2 = experiment: Cytotoxicity against human HepG2 cells by MTT assay; assay type: functional, cell-based
Micrococcus luteus [21] = experiment: Bactericidal activity against Micrococcus luteus MTCC 2470 after 24 hrs; assay type: functional; conditions: MTCC 2470, 24 h; method in brief: as §2
[22] = Cytotoxicity against human SKOV3 cells by MTT assay; assay type: functional, cell-based; conditions: SK-OV-3
Bacillus subtilis [23] = experiment: Antibiofilm activity against Bacillus subtilis MTCC 121 after 24 hrs by well diffusion assay by crystal violet staining based method; assay type: functional, organism-based; conditions: MTCC 121, 24 h
Method in brief: (§3)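 Biofilm inhibition was tested on the four Gram-positive strains, using crystal violet staining.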

Micrococcus luteus [24] = experiment: Antibiofilm activity against Micrococcus luteus MTCC 2470 after 24 hrs by crystal violet staining based method; assay type: functional, organism-based; conditions: MTCC 2470, 24 h; method in brief: as §3
Staphylococcus aureus [25] = experiment: Bactericidal activity against Staphylococcus aureus MTCC 96 after 24 hrs; assay type: functional; conditions: MTCC 96, 24 h; method in brief: as §2
Staphylococcus aureus [26] = experiment: Antibiofilm activity against Staphylococcus aureus MTCC 96 after 24 hrs by crystal violet staining based method; assay type: functional, organism-based; conditions: MTCC 96, 24 h; method in brief: as §3

SMILES: CCCCCCCCC(CCCCCCCCC(=O)OC)SCC(=O)N[C@@H](CC(C)C)C(=O)OC (stereo partly drawn)
- MIC (Raoultella planticola): > 125 µg/mL
- MIC (Bacillus subtilis [3]): > 125 µg/mL
- MIC (Micrococcus luteus [4]): > 125 µg/mL
- MIC (Staphylococcus aureus [6]): > 125 µg/mL
- MIC (Staphylococcus aureus [9]): > 125 µg/mL
- MIC (Pseudomonas aeruginosa): > 125 µg/mL
- MIC (Escherichia coli): > 125 µg/mL
- IC50 (MDA-MB-231): 152 µM
- IC50 [19]: 215 µM
- MIC (Candida albicans [14]): > 125 µg/mL

SMILES: CCCCCCCCC(CCCCCCCCC(=O)OC)SCC(=O)NCC(=O)OC (stereo not drawn)
- MIC (Raoultella planticola): > 125 µg/mL
- MIC (Bacillus subtilis [3]): 7.8 µg/mL (≈ 17 µM)
- MIC (Micrococcus luteus [4]): 15.6 µg/mL (≈ 33.9 µM)
- MIC (Staphylococcus aureus [6]): > 125 µg/mL
- MIC (Staphylococcus aureus [9]): > 125 µg/mL
- MBC (Bacillus subtilis [20]): 3.9 µg/mL (≈ 8.48 µM)
- MIC (Pseudomonas aeruginosa): > 125 µg/mL
- IC50 (HepG2): 29.6 µM
- MBC (Micrococcus luteus [21]): 31.2 µg/mL (≈ 67.9 µM)
- MIC (Escherichia coli): > 125 µg/mL
- IC50 [22]: 25.2 µM
- IC50 (Bacillus subtilis [23]): 4.4 µM
- IC50 (Micrococcus luteus [24]): 8.2 µM
- IC50 (MDA-MB-231): 31.4 µM
- IC50 [19]: 30.8 µM
- MIC (Candida albicans [14]): 31.2 µg/mL (≈ 67.9 µM)

SMILES: CCCCCCCCC(CCCCCCCCC(=O)OC)SCC(=O)N[C@H](C(=O)OC)[C@@H](C)CC (stereo partly drawn)
- MIC (Raoultella planticola): > 125 µg/mL
- MIC (Bacillus subtilis [3]): > 125 µg/mL
- MIC (Micrococcus luteus [4]): 31.2 µg/mL (≈ 60.5 µM)
- MIC (Staphylococcus aureus [6]): > 125 µg/mL
- MIC (Staphylococcus aureus [9]): 31.2 µg/mL (≈ 60.5 µM)
- MIC (Pseudomonas aeruginosa): > 125 µg/mL
- IC50 (HepG2): 15.3 µM
- MBC (Staphylococcus aureus [25]): 31.2 µg/mL (≈ 60.5 µM)
- MBC (Micrococcus luteus [21]): 31.2 µg/mL (≈ 60.5 µM)
- IC50 (Staphylococcus aureus [26]): 21.5 µM
- MIC (Escherichia coli): > 125 µg/mL
- IC50 [22]: 16.4 µM
- IC50 (Micrococcus luteus [24]): 16.8 µM
- IC50 (MDA-MB-231): 22.4 µM
- IC50 [19]: 19 µM
- MIC (Candida albicans [14]): > 125 µg/mL

Now from value to molecule, other results behind:

- MIC (Pichia sporocuriosa): 7.8 µg/mL (≈ 18.7 µM)
- MIC (Candida albicans [2]): 7.8 µg/mL (≈ 18.7 µM)
- MIC ([Candida] aaseri): 7.8 µg/mL (≈ 18.7 µM)
- MIC (Bacillus subtilis [3]): > 125 µg/mL
- MIC (Micrococcus luteus [4]): > 125 µg/mL
- MIC (Candida albicans [5]): 7.8 µg/mL (≈ 18.7 µM)
- MIC (Staphylococcus aureus [6]): > 125 µg/mL
- MIC (Candida albicans [7]): 7.8 µg/mL (≈ 18.7 µM)
- MIC (Candida albicans [8]): 7.8 µg/mL (≈ 18.7 µM)
- MIC (Staphylococcus aureus [9]): > 125 µg/mL
- MIC (Pseudomonas aeruginosa): > 125 µg/mL
- MIC (Pichia kudriavzevii): 7.8 µg/mL (≈ 18.7 µM)
- MIC (Escherichia coli): > 125 µg/mL
- MIC (Candida parapsilosis [12]): 7.8 µg/mL (≈ 18.7 µM)
- MIC (Candida albicans [14]): 7.8 µg/mL (≈ 18.7 µM)
- MIC (Candida albicans [15]): 7.8 µg/mL (≈ 18.7 µM)
- MIC (Nakaseomyces glabratus): 7.8 µg/mL (≈ 18.7 µM)
- MIC (Candida albicans [16]): 7.8 µg/mL (≈ 18.7 µM)
- MIC (Candida albicans [17]): 7.8 µg/mL (≈ 18.7 µM)
- MIC (Candida albicans [18]): 7.8 µg/mL (≈ 18.7 µM)
SMILES: Clc1ccc(COC(Cn2ccnc2)c2ccc(Cl)cc2Cl)c(Cl)c1 (stereo not drawn) [MICONAZOLE]
- Activity (Candida parapsilosis [1]): 0.24 µg/mL
- MFC (Pichia sporocuriosa): 7.8 µg/mL (≈ 18.7 µM)
- MFC (Candida albicans [2]): 7.8 µg/mL (≈ 18.7 µM)
- MFC ([Candida] aaseri): 15.6 µg/mL (≈ 37.5 µM)
- MIC (Raoultella planticola): > 125 µg/mL
- MFC (Candida albicans [5]): 15.6 µg/mL (≈ 37.5 µM)
- MFC (Candida albicans [7]): 7.8 µg/mL (≈ 18.7 µM)
- MFC (Candida albicans [8]): 15.6 µg/mL (≈ 37.5 µM)
- Activity (Candida parapsilosis [10]): 0.09 µg/mL
- MFC (Pichia kudriavzevii): 7.8 µg/mL (≈ 18.7 µM)
- Activity (Candida parapsilosis [11]): 0.54 µg/mL
- MFC (Candida parapsilosis [12]): 7.8 µg/mL (≈ 18.7 µM)
- Activity (Candida parapsilosis [13]): 1.28 µg/mL
- MFC (Candida albicans [15]): 7.8 µg/mL (≈ 18.7 µM)
- MFC (Nakaseomyces glabratus): 7.8 µg/mL (≈ 18.7 µM)
- MFC (Candida albicans [16]): 15.6 µg/mL (≈ 37.5 µM)
- MFC (Candida albicans [17]): 7.8 µg/mL (≈ 18.7 µM)
- MFC (Candida albicans [18]): 7.8 µg/mL (≈ 18.7 µM)

- MIC (Bacillus subtilis [3]): > 125 µg/mL
- MIC (Micrococcus luteus [4]): > 125 µg/mL
- MIC (Staphylococcus aureus [6]): > 125 µg/mL
- MIC (Staphylococcus aureus [9]): > 125 µg/mL
- MIC (Pseudomonas aeruginosa): > 125 µg/mL
- MIC (Escherichia coli): > 125 µg/mL
- MIC (Candida albicans [14]): > 125 µg/mL
SMILES: CCCCCCCCC(CCCCCCCCC(=O)OC)SCC(=O)N[C@H](C(=O)OC)c1c[nH]c2ccccc12 (stereo partly drawn)
- MIC (Raoultella planticola): > 125 µg/mL
